Data as given in ChEMBL document CHEMBL4699498 (J Med Chem, 2020).
Activity calls are given as the source filed them. The calls are words filed in the database; no cut-off is given here.

Columns and labels:
MDA-MB-436 [1] = test: Antiproliferative activity against human MDA-MB-436 cells assessed as cell growth inhibition incubated for 7 days by CCK-8 assay; format: functional, cell-based; conditions: MDA-MB-436, 168 h
Method in brief: (§1)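 Cells were sub-cultured at least twice and seeded for 24 h before dosing. Compounds came from 10 mM DMSO stocks, given as 10 points of 3-fold serial dilution starting at 10-20 μM. Incubation was about 7 days (Capan-1 13 days) at 37 °C, 5% CO2. Read-out was CCK-8 absorbance at 450 nm, as % growth versus DMSO wells (duplicate wells). IC50 was fitted by nonlinear regression; three independent experiments.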

CAPAN-1 [2] = test: Antiproliferative activity against human CAPAN-1 cells assessed as cell growth inhibition incubated for 13 days by CCK-8 assay; format: functional, cell-based; conditions: CAPAN-1, 312 h; method in brief: as §1
PC-3 = test: Antiproliferation activity against human PC-3 assessed as cell growth inhibition incubated for 7 days by CCK-8 assay; format: functional, cell-based; conditions: time 7.0 day; method in brief: as §1
HCC1937 = test: Antiproliferation activity against human HCC1937 assessed as cell growth inhibition incubated for 7 days by CCK-8 assay; format: functional, cell-based; conditions: time 7.0 day; method in brief: as §1
CWR22R = test: Antiproliferation activity against human 22Rv1 assessed as cell growth inhibition incubated for 7 days by CCK-8 assay; format: functional, cell-based; conditions: time 7.0 day; method in brief: as §1
MDA-MB-468 = test: Antiproliferation activity against human MDA-MB-468 assessed as cell growth inhibition incubated for 7 days by CCK-8 assay; format: functional, cell-based; conditions: time 7.0 day; method in brief: as §1
LNCaP = test: Antiproliferation activity against human LNCAP assessed as cell growth inhibition incubated for 7 days by CCK-8 assay; format: functional, cell-based; conditions: time 7.0 day; method in brief: as §1
SW-620 [3] = test: Antiproliferation activity against human SW620 assessed as cell growth inhibition incubated for 7 days by CCK-8 assay; format: functional, cell-based; conditions: time 7.0 day; method in brief: as §1
MDA-MB-231 = test: Antiproliferation activity against human MDA-MB-231 assessed as cell growth inhibition incubated for 7 days by CCK-8 assay; format: functional, cell-based; conditions: time 7.0 day; method in brief: as §1
MDA-MB-436 [4] = test: Induction of DNA damage in human MDA-MB-436 cells assessed as increase in gammaH2AX foci formation incubated for 24 hrs by Western blot analysis; format: functional, cell-based; conditions: dose microM 0.1-10, time 24.0 hrs
Method in brief: (§2)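 MDA-MB-436 (BRCA1-/-) or Capan-1 (BRCA2-/-) cells were treated 24 h at the indicated concentrations. Lysis was in RIPA buffer with protease inhibitors, and 20-30 μg protein was run on SDS-PAGE. Blots were probed for γH2AX, with β-tubulin as the loading control, and detected by ECL.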

CAPAN-1 [5] = test: Induction of DNA damage in human Capan1 cells assessed as increase in gammaH2AX foci formation incubated for 24 hrs by Western blot analysis; format: functional, cell-based; conditions: dose microM 0.1-10, time 24.0 hrs; method in brief: as §2
CAPAN-1 [6] = test: Antitumor activity against CAPAN-1 cells xenografted in Balb/c mouse assessed as tumor growth inhibition at 100 mg/kg, po qd administered for 21 days; format: functional, organism-based; conditions: time 21.0 day
Method in brief: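 Male BALB/c nude mice (5-6 weeks old) carried subcutaneous Capan-1 xenografts (5×10^6 cells, right armpit). At ~150 mm³ they were randomized (6 per group). Dosing was 100 mg/kg by oral gavage daily for 21 days, or 25 mg/kg intraperitoneally 5 times a week for 3 weeks. Vehicle was 5% DMSO/20% PEG400/10% Cremophor EL/65% saline. Tumor volume was (length/2)×width², measured 2-3 times weekly.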

[7] = Acute toxicity in Balb/c mouse xenografted with SW-620 cells assessed as mean weight loss at 10 mg/kg, po qd administered for 5 days in presence of TMZ measured on day 9 relative to control; format: organism-based; conditions: in vivo, 216 h
Method in brief: (§3)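 Male BALB/c nude mice carried SW620 xenografts (6×10^6 cells s.c.), randomized at ~150 mm³ (6 per group). TMZ 50 mg/kg was given orally once daily on days 0-4, 45 min after the partner drug. Partners were 5 or 10 mg/kg intraperitoneally or 10 mg/kg by oral gavage, daily for 5 days. Vehicle was 5% DMSO/20% PEG400/10% Cremophor EL/65% saline. Tumor volume and body weight were recorded 2-3 times weekly.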

SW-620 [8] = test: Potentiation of TMZ induced antitumor activity against SW-620 cells xenografted in Balb/c mouse assessed as tumor growth suppression at 10 mg/kg, po qd administered for 5 days; format: functional, organism-based; conditions: time 5.0 day; method in brief: as §3
[9] = Acute toxicity in Balb/c mouse xenografted with Capan1 cells assessed as lethality at 100 mg/kg, po qd administered for 5 days in presence of cisplatin; format: organism-based; conditions: in vivo, 120 h, time 5 day
Method in brief: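 Male BALB/c nude mice (5–6 weeks) carried s.c. Capan-1 xenografts (5×10^6 cells, right armpit) and were randomised at about 150 mm³, 6 per group. The agent was given once daily on days 0–4, by oral gavage or i.p., in DMSO/PEG400/Cremophor EL/saline vehicle. Cisplatin 6 mg/kg in saline was given i.p. on day 2, 45 min after the agent. Body weight was recorded 2–3 times weekly.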

[10] = Acute toxicity in Balb/c mouse xenografted with SW-620 cells assessed as lethality at 10 mg/kg, po qd administered for 5 days in presence of TMZ; format: organism-based; conditions: in vivo, 120 h, time 5 day
Method in brief: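 In male BALB/c nude mice (5–6 weeks), s.c. SW620 xenografts (6×10^6 cells, right armpit) were grown to about 150 mm³, then randomised, 6 per group. The agent was given once daily for 5 days, orally or i.p., in 5% DMSO/20% PEG400/10% Cremophor EL/65% saline. TMZ 50 mg/kg was given orally once daily for 5 days from day 0, 45 min after the agent. Body weight was measured 2–3 times weekly.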

## O=C(c1cc(Cc2n[nH]c(=O)c3ccccc23)ccc1F)N1CCN(C(=O)C2CC2)CC1 [OLAPARIB]
MDA-MB-436 [1]
  IC50: 0.018 µM
CAPAN-1 [2]
  IC50: 0.027 µM
PC-3
  Activity: Active
HCC1937
  Activity: Active
CWR22R
  Activity: Active
MDA-MB-468
  Activity: Active
LNCaP
  Activity: Active
SW-620 [3]
  Activity: Active
MDA-MB-231
  Activity: Active
MDA-MB-436 [4]
  Activity: Active
CAPAN-1 [5]
  Activity: Active
CAPAN-1 [6]
  Activity: Active
[7]
  Activity: 15%
SW-620 [8]
  Activity: Active
[9]
  Activity: Non-Toxic
[10]
  Activity: Non-Toxic
